# Source: PubChem
# WT yeast gro inh – growth inhibition of WT yeast, mitochondrial fusion screen; mitochondrial fusion phenotypic screen, WT strain; inhibition, % at 10 µM; 2.1% of 190,000 active; AID 1362; in the data active means inhibition above about 58%; tested in S. cerevisiae
# Yeast lifespan up – yeast lifespan extension; S. cerevisiae growth with nicotinamide, OD615; deaD strain in restrictive glucose medium; inhibition of the nicotinamide effect, % at 10 µM; 0.68% of 130,000 active;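 active means inhibition above a set limit, placed 3 SD over the median of all compounds, cut at about 26% in these data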;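 further: 0% = nicotinamide-treated wells and 100% = cells grown without nicotinamide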
#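 System: Modified budding yeast, DeaD strain | Buffer or medium: Restrictive glucose medium | Also added: 1.5 mM nicotinamide | Doses: 10 µM single point, 0.25% DMSO | Schedule: 48 h compound exposure at 30 °C, humidified | Detection: Absorbance at 615 nm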
# Yeast growth inh – chemicals that inhibit yeast BB579 growth in restrictive medium (lifespan-shortening candidates) | 0.51% of 140,000 active | AID 804 | S. cerevisiae BB579 growth, OD615, 48 h | inhibition, % at 10 µM;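 active means inhibition above a set limit, 3 SD over the mean compound inhibition, cut at about 44% in these data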
#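 System: DeaD yeast strain BB579; buffer or medium: CSMM-D dextrose restrictive medium; technique: OD at 615 nm; schedule: 4 h cell preincubation, 48 h compound exposure, 30 °C humidified; doses: single 10 µM dose; controls: amphotericin B 10 µg/mL, positive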
# RAM network inh – blocks the yeast RAM network; AID 868; S. cerevisiae dse1pr::URA3 reporter, 5-FOA growth OD615, 2 d; analog-sensitive cbk1-as2 kinase mutant strain; inhibition, % at 50 µM; 1.8% of 190,000 active;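 active means inhibition above a set limit, 3 SD over mean compound inhibition, cut at about 8.4% in these data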;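 further: 0% = DMSO-only wells with no growth and 100% = 10 µM 1-NA-PP1 full growth; inhibition rescues growth on 5-FOA so higher OD means more RAM inhibition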
# KCC2 mod – KCC2 (human) Cl- transport modulation | B-score of Tl+ flux slope (higher = more flux/activation; lower = inhibition) at 10 µM | KCC2 cells, thallium flux FluoZin-2 fluorescence | Q9H2X9 | 2.2% of 190,000 active;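 active means thallium flux slope and its plate-corrected score both differing from the plate sample mean at a set confidence after two filtering rounds, in either direction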;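 further: slope of fluorescence scaled to starting intensity during 10 to 20 s after thallium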
# Target sequence (Q9H2X9 whole entry, looked up): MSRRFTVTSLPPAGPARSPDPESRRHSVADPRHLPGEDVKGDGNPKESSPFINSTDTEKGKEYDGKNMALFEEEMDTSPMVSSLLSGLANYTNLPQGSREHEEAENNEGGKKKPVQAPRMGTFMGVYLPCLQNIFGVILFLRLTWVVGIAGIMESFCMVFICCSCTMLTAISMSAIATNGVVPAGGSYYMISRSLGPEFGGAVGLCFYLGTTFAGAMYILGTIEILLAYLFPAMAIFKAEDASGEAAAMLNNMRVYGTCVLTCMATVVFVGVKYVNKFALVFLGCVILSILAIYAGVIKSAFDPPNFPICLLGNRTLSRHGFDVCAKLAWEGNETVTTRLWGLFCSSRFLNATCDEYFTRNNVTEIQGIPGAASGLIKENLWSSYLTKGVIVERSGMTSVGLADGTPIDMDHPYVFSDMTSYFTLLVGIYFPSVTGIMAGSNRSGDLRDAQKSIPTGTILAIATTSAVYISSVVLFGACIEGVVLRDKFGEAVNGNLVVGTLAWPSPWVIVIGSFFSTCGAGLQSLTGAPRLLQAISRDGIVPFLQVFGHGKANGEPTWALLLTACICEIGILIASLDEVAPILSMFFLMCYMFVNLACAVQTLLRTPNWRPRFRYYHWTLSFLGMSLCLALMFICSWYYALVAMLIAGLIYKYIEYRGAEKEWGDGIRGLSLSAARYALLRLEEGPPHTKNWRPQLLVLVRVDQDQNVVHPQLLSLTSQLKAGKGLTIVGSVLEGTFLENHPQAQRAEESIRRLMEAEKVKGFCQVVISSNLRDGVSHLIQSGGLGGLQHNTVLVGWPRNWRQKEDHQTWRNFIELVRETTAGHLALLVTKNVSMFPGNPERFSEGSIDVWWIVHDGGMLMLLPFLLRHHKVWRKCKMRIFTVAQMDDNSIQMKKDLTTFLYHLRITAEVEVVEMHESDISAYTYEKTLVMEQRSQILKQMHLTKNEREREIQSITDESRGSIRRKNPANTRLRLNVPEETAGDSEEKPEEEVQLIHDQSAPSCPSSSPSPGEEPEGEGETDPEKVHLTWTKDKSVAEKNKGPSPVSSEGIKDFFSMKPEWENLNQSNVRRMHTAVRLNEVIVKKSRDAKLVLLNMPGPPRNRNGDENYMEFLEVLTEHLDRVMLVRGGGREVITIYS
# KCC2 sec1 – confirmation of human KCC2 transport modulators. shares compounds with KCC2 mod. HEK293-KCC2, thallium flux, FluoZin2 fluorescence; active compounds read high. normalised thallium flux (F/F0 slope) at 10 µM. 15% of 3,700 active. AID 1713;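 active means thallium flux slope above the same plate's solvent-only control mean plus 3 SD; inconclusive means the two replicate wells disagree; inactive means no significant difference from solvent-only control wells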
# KCC2 bumet counter – thallium flux despite bumetanide block in KCC2 cells, secondary assay 3. shares compounds with KCC2 mod. HEK293-KCC2 + bumetanide/ouabain, thallium flux FluoZin2; active compounds read high. normalized thallium flux at 10 µM. 49% of 3,700 active. AID 1714;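 active means thallium entry rate above the same plate's blocked-transporter control wells by more than 3 SD; inconclusive means the two repeat wells disagree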;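 further: raw slope of fluorescence over initial fluorescence between 10 and 20 s after thallium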
# KCC2 sec2 – confirmation of human KCC2 transport modulators; shares compounds with KCC2 mod; HEK293-KCC2, thallium flux FluoZin2 fluorescence; actives lie on both sides; F/F0 rise rate, 10–20 s post-thallium; normalized thallium flux at 10 µM; 23% of 3,700 active;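 active means thallium flux slope more than 3 SD above or below the plate's solvent-only control mean, mostly below; inconclusive means the two repeat wells disagreed; inactive means no significant shift from solvent-only controls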;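 further: raw slope with 0.1% DMSO as baseline and bumetanide as block control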
# HEK counter1 – parental HEK flux effect, counter-screen. shares compounds with KCC2 mod. thallium flux rate (normalised fluorescence) at 10 µM. 46% of 3,700 active. HEK293 parental cells, thallium flux FluoZin2, ouabain; baseline-ratio fluorescence slope, 10–20 s after thallium;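 active means thallium flux rate significantly above the same plate's solvent-only control wells, beyond their mean plus 3 SD; inconclusive means the two replicate wells gave conflicting results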
# KCC2 retest ouab – KCC2 (human) modulation, ouabain retest. shares compounds with KCC2 mod. HEK293-KCC2, thallium flux FluoZin2 fluorescence; bidirectional: low = inhibitor, high = activator. raw Tl+ flux slope (below DMSO = inhibition, above = activation) at 10 µM. 48% of 3,700 active;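 active means thallium flux slope beyond 3 SD from same-plate DMSO control mean in most replicates, usually higher, sometimes lower; inconclusive means repeat tests gave conflicting results; inactive means no significant difference from controls in most replicates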;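 further: slope of initial-normalized fluorescence between seconds 10 and 20 after thallium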
# HEK293 Tl flux2 – acts in parental HEK cells, second KCC2 counter-screen. shares compounds with KCC2 mod. HEK293 parental, thallium flux FluoZin-2 fluorescence slope. thallium flux slope at 10 µM. 33% of 3,700 active. AID 1718;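 active means thallium flux slope above the same plate's solvent-control mean plus 3 SD in both duplicate wells; inconclusive means duplicate wells that disagreed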;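 further: run without ouabain in cells lacking the KCC2 cotransporter; slope of fluorescence scaled to its starting value between 10 and 20 s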
# * marks the source's active call; other numbers are inactive results; u = inconclusive; x = not tested or not shown. Rows were chosen to be rich in hits. Some 5.5% of all compounds tested hit in one or more screens of this group.
SMILES,WT yeast gro inh,Yeast lifespan up,Yeast growth inh,RAM network inh,KCC2 mod,KCC2 sec1,KCC2 bumet counter,KCC2 sec2,HEK counter1,KCC2 retest ouab,HEK293 Tl flux2
S=c1[nH]c2ccc(Cl)cc2s1,x,x,x,x,86*,0.043*,0.098*,0.085*,0.087*,0.087*,0.058*
CC(/C=N/n1c(-c2ccccn2)n[nH]c1=S)=C\c1ccccc1,x,x,x,x,8.4*,0.0067,0.029*,0.03,0.013*,u,0.011
COc1ccc(-c2cc(C(=O)OCC(=O)c3c(N)n(C)c(=O)n(C)c3=O)c3ccccc3n2)cc1,9,x,x,6,-4.8*,0.0087,0.0058,0.029,0.0071,0.021,u
O=C(Nc1ccc(S(=O)(=O)NCc2ccco2)cc1)c1ccc2ccccc2n1,21,-4,-6,5,x,0.0087,0.0061,0.035,0.0046,0.02,0.011
O=C1CC(N(O)C2CC(=O)N(Cc3ccccc3)C2=O)C(=O)N1Cc1ccccc1 (stereo not drawn),11,-11,-47,1,x,0.0051,0.0049,0.026*,0.0073,u,0.011
CC1(C)N(O)CC(c2cccs2)=[N+]1[O-],0,-7,-7,0,2.9*,0.0082,0.0054,0.028,0.0067,0.02,0.0099
Cc1cc2c(cc1C)NC(c1nc3ccccc3[nH]1)C1=C(CC(C)(C)CC1=O)N2 (stereo not drawn),33,-17,-32,0,-3.8*,0.01,0.0052,0.036,0.004,0.02,0.011
Cc1[nH]n(-c2ccccc2)c(=O)c1/C=N/N1C(=O)c2ccc3c4c(ccc(c24)C1=O)CC3,27,-9,79*,2,11*,u,0.021*,0.032,0.012*,u,0.011
COc1cc(-c2nnc(SC/C=C/c3ccccc3)n2N)cc(OC)c1OC,0,-22,-12,-1,-6*,0.008,0.005,0.032,0.0071,0.018,0.011
COC(=O)c1cc(NC(=O)c2c(F)c(F)c(F)c(F)c2F)cc(C(=O)OC)c1,16,3,-37,2,-1.3,x,x,x,x,x,x
O=C(NC(=S)N(Cc1ccccc1)c1ccccn1)C1CCCCC1,-23,-4,1,-1,0.03,x,x,x,x,x,x
CSc1nc(C)cc(Oc2ccc(OCCOc3ccccc3)nn2)n1,3,2,2,1,-5.9*,0.008,0.0057,0.029,0.0065,0.016*,0.0098
COc1ccc(-n2cc(CNCc3cnc4ccccn34)c(-c3cccc(F)c3)n2)cc1,27,x,x,2,-0.12,x,x,x,x,x,x
Cc1nc2c(-c3ccccc3)c[nH]n2c(=O)c1Cc1ccccc1,-13,x,x,3,16*,0.0067,0.025*,0.036,0.02*,0.03*,0.019*
COc1ccc(NC(=O)Cn2c(=O)sc3ccccc32)c(OC)c1,-12,-6,-3,0,-2.9*,0.008,0.0049,0.028,u,0.018,0.0092
O=C(O)c1cccc2c(-c3ccccc3)c(-c3ccccc3)[nH]c12,x,x,x,x,8.6*,0.0098,0.023*,0.036,u,u,0.012
CCOC(=O)Cc1csc(NC(=O)Cc2ccc([N+](=O)[O-])cc2)n1,10,-2,-14,-1,0.47,x,x,x,x,x,x
Cc1[nH]n(-c2ccc(Cl)cc2)c(=O)c1C(=O)c1ccccc1,10,x,x,0,8.1*,0.0065,0.02*,0.032,0.016*,0.027*,0.019*
COC(=O)c1ccccc1NC(=S)NC(=O)COc1ccc(C(C)C)cc1,-4,3,-25,9.2*,9.7*,0.011,0.017*,0.035,0.019*,0.036*,0.012
COc1ccc(CNc2ccc([N+](=O)[O-])cc2C)cc1,x,x,x,x,-0.35,x,x,x,x,x,x
O=Cc1c(Cl)nc2ccccn12,-14,x,x,4,0.13,x,x,x,x,x,x
CCOC(=O)C1CCCN(S(=O)(=O)c2ccc(OC)cc2)C1 (stereo not drawn),10,13,-70,0,1.5,x,x,x,x,x,x
CN1CCN(C(=O)c2ccc(CS(=O)(=O)c3c(Cl)cccc3Cl)o2)CC1,4,-4,-32,0,-3.3*,0.0059,0.0047,0.033,0.0077,0.018,0.012
CNC(=S)N/N=C(\C)c1ccc(C(C)(C)C)cc1,75*,-4,-18,1,5.7*,0.0093,0.018*,0.032,0.022*,u,0.013*
[O-][N+]1=C(c2cccs2)CN(O)C1,2,1,-35,2,-0.69,x,x,x,x,x,x
SMILES,WT yeast gro inh,Yeast lifespan up,Yeast growth inh,RAM network inh,KCC2 mod,KCC2 sec1,KCC2 bumet counter,KCC2 sec2,HEK counter1,KCC2 retest ouab,HEK293 Tl flux2
Cc1cc(C(=O)OC(C(=O)Nc2ccc(C)c(Cl)c2)c2ccccc2)c(C)o1 (stereo not drawn),29,1,2,5,0.82,x,x,x,x,x,x
C/C(=N\NC(=O)c1ccccc1O)C1C(=O)c2ccccc2C1=O,-17,98*,-49,3,-3.8*,0.0069,0.0055,0.029,u,0.015*,0.009
Cc1sc2c(c1C)c(=O)nc1scc(C)n12,x,x,x,x,-0.82,x,x,x,x,x,x
O=C(NC(=S)NNC(=O)[C@H]1C[C@@H]1c1ccccc1)c1cccc(F)c1,x,x,x,x,67*,0.0087,0.086*,0.06*,0.061*,0.067*,0.05*
COc1ccccc1NC(=O)Cn1c(=O)sc2ccccc21,8,-16,-15,3,-0.43,x,x,x,x,x,x
CC(=O)C1=C(O)C(=O)N(CCCn2ccnc2)C1c1ccc(C)cc1 (stereo not drawn),-11,2,13,-1,0.028,x,x,x,x,x,x
CCCCCCC(=O)Nc1ccc(Br)cn1,x,x,x,x,-1.9,x,x,x,x,x,x
Cc1ccccc1OCC(=O)Nc1ccccc1N1CCOCC1,17,-6,-25,0,0.08,x,x,x,x,x,x
O=C(NC1CCCCCC1)c1ccc2nc3cc(Cl)ccc3c(=O)n2c1,2,x,x,4,0.78,x,x,x,x,x,x
S=c1[nH]nc(CCc2ccc(Cl)cc2)o1,19,2,27,-2,-7.8*,0.01,0.007,0.023*,0.0074,0.04*,0.01
COc1ccccc1-c1cc(-c2cc(Cl)ccc2O)n[nH]1,-3,-3,-56,3,x,x,x,x,x,x,x
CCCCc1ccc(-n2c(Cc3cccs3)n[nH]c2=S)cc1,74*,x,x,0,58*,0.006,0.097*,0.063*,0.08*,0.053*,0.067*
N=C1SCC(=O)N1c1ncc(Cc2cccc(Cl)c2)s1,62,x,x,2,8.1*,u,0.019*,0.032,0.02*,0.031*,u
